The results in this text go back to ChEMBL document CHEMBL3045336, “Synthesis of 1-triazolyl-4-trimethylsilyl-2-butanol and 1-triazolyl-5-trimethylsilyl-2-pentanol derivatives and an investigation of their fungicidal activities” (Chem Pharm Bull (Tokyo), 2003).

The test system of one test is Blumeria hordei. Briefly: Fungicidal activity against Blumeria graminis f. sp. hordei infested first-leaf stage of barley seedlings assessed as growth inhibition applied as spray after 10 days under green house conditions. The test is classed as functional. The note with it: 240 h.
A further test deals with Rhizoctonia solani. The test is described as follows: Fungicidal activity against Rhizoctonia solani assessed as mycelial growth inhibition after 3 days. The test is classed as functional, organism-based. Put shortly: (§1)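 Mycelial agar discs (4 mm) placed on potato dextrose agar plates containing test compound and incubated at 25 °C. Pyricularia oryzae was incubated for 7 d and Rhizoctonia solani for 3 d.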

The subject of the next test is Pyricularia grisea. The test is described as follows: Fungicidal activity against Magnaporthe oryzae assessed as mycelial growth inhibition after 7 days. The test is classed as functional, organism-based, Pyricularia oryzae. Put shortly:
as §1

Converted amounts (≈) assume the structure as drawn.

A word on the MIC: it is the least concentration at which growth counts as inhibited. With `C[Si](C)(C)CCC(O)(Cn1cncn1)c1ccccc1` (configuration not stated), in the test with Blumeria hordei, the MIC turned out to be 3 µg/mL (≈ 10.4 µM). The IC50 is more than 1 ppm with Rhizoctonia solani and more than 10 ppm with Pyricularia grisea.
The matching figures for `C[Si](C)(C)CCCC(O)(Cn1cncn1)c1ccc(Cl)cc1` (configuration not stated): 1 µg/mL (≈ 2.96 µM), 0.61 ppm and more than 3 ppm.
The matching figures for `C[Si](C)(C)CCCC(O)(Cn1cncn1)c1ccccc1` (configuration not stated): 3 µg/mL (≈ 9.89 µM), more than 1 ppm and more than 10 ppm.
In the same order, the values of `C[Si](C)(C)CCCC(O)(Cn1cncn1)c1ccc(F)cc1F` (configuration not stated) are 1 µg/mL (≈ 2.95 µM), 0.01 ppm and 0.89 ppm.
In the case of `C[Si](C)(C)CCCC(O)(Cn1cncn1)c1ccc(F)cc1` (configuration not stated), in the test with Blumeria hordei, the MIC was 3 µg/mL (≈ 9.33 µM). The IC50 in the test with Rhizoctonia solani is 0.42 ppm; in the test on Pyricularia grisea it was more than 3 ppm.
The matching figures for `C[Si](C)(C)CCC(O)(Cn1cncn1)c1ccc(Br)cc1` (configuration not stated): 3 µg/mL (≈ 8.14 µM), more than 1 ppm and more than 10 ppm.
In the same order, the values of `C[Si](C)(C)CCCC(O)(Cn1cncn1)c1ccc(Cl)c(Cl)c1` (configuration not stated) are more than 3 µg/mL, 1.94 ppm and more than 10 ppm.
The matching figures for `C[Si](C)(C)CCC(O)(Cn1cncn1)c1ccc(F)cc1F` (configuration not stated): 0.3 µg/mL (≈ 0.922 µM), 0.12 ppm and 3.1 ppm.
Regarding `C[Si](C)(C)CC(O)(Cn1cncn1)c1ccc(F)cc1` (configuration not stated) [SIMECONAZOLE], in the test with Blumeria hordei, the MIC was 0.3 µg/mL (≈ 1.02 µM). For the same molecule, the IC50 is 0.04 ppm in the test on Rhizoctonia solani and 1.09 ppm in the test with Pyricularia grisea.
Take `C[Si](C)(C)CCC(O)(Cn1cncn1)c1ccc(F)cc1` (configuration not stated): in the test on Blumeria hordei, the minimum inhibitory concentration (MIC) was determined as 3 µg/mL (≈ 9.76 µM). The figures for the IC50 in the test with Rhizoctonia solani and in the test on Pyricularia grisea were more than 1 ppm and 10 ppm, respectively.
Turning to `C[Si](C)(C)CCC(O)(Cn1cncn1)c1ccc(Cl)cc1` (configuration not stated), the MIC in the test on Blumeria hordei amounted to 3 µg/mL (≈ 9.26 µM). Also, the figures for the IC50 in the test with Rhizoctonia solani and in the test with Pyricularia grisea were more than 1 ppm and more than 10 ppm, respectively.
In the same order, the values of `Cc1ccc(C(O)(CC[Si](C)(C)C)Cn2cncn2)cc1` (configuration not stated) are more than 3 µg/mL, more than 1 ppm and more than 10 ppm.
As to `C[Si](C)(C)CCC(O)(Cn1cncn1)c1ccc(Cl)cc1Cl` (configuration not stated), in the test with Blumeria hordei, the minimum inhibitory concentration (MIC) stood at 0.3 µg/mL (≈ 0.837 µM). Further, the figures for the IC50 with Rhizoctonia solani and in the test on Pyricularia grisea were 0.05 ppm and 2.57 ppm, respectively.
`COc1ccc(C(O)(CC[Si](C)(C)C)Cn2cncn2)cc1` (configuration not stated): the MIC with Blumeria hordei is more than 3 µg/mL. The IC50 in the test on Rhizoctonia solani is reported as more than 1 ppm; in the test with Pyricularia grisea, more than 10 ppm.
